ChEMBL document CHEMBL1142193, “Dual targeting of GyrB and ParE by a novel aminobenzimidazole class of antibacterial compounds” (2007)
≈ marks a conversion by molar mass, not a printed value. Calls of active or inactive are those of the source. No cut-off for these calls is given here.

Columns and labels:
[1] = system: Haemophilus influenzae; test: Antibacterial activity against novobiocin-resistant Haemophilus influenzae ATCC 51907 with GyrB R140H mutation after 18 to 20 hrs; type: functional
Outline: (§1)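 MICs followed CLSI guidelines. Strains were grown overnight at 35°C on solid medium. Inocula were prepared with a Prompt system. Compounds were serially diluted twofold in 100% DMSO at 200x and diluted 1:200 into medium, for a final 0.5% DMSO. Plates were incubated at 35°C for 18 to 20 h and read visually. A twofold MIC variation was taken as assay error.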

[2] = system: Enterococcus faecalis; test: Antibacterial activity against Enterococcus faecalis ATCC 29212 with ParE T169A mutation after 18 to 20 hrs; type: functional; outline: as §1
[3] = system: Enterococcus faecalis; test: Antibacterial activity against Enterococcus faecalis ATCC 29212 with GyrB T167I and ParE T169A mutation after 18 to 20 hrs; type: functional; outline: as §1
[4] = system: Haemophilus influenzae; test: Antibacterial activity against novobiocin-resistant Haemophilus influenzae ATCC 51907 with GyrB R140L mutation after 18 to 20 hrs; type: functional; outline: as §1
[5] = system: Enterococcus faecalis; test: Antibacterial activity against Enterococcus faecalis ATCC 29212 with GyrB T167A and ParE T169A mutation after 18 to 20 hrs; type: functional; outline: as §1
[6] = system: Staphylococcus aureus; test: Antibacterial activity against Staphylococcus aureus ATCC 29213 after 18 to 20 hrs; type: functional; outline: as §1
[7] = system: Staphylococcus aureus; test: Antibacterial activity against Staphylococcus aureus ATCC 29213 carrying plasmid expressing GyrB T173N mutant; type: functional
[8] = system: Staphylococcus aureus; test: Antibacterial activity against Staphylococcus aureus ATCC 29213 with GyrB T173N mutation without plasmid; type: functional
[9] = system: Staphylococcus aureus; test: Antibacterial activity against novobiocin-resistant Staphylococcus aureus ATCC 29213 with GyrB R144I mutation after 18 to 20 hrs; type: functional; outline: as §1
[10] = system: Streptococcus pneumoniae; test: Antibacterial activity against novobiocin-resistant Streptococcus pneumoniae ATCC BAA-255 with GyrB S127L mutation after 18 to 20 hrs; type: functional; outline: as §1
[11] = system: Streptococcus pneumoniae; test: Antibacterial activity against Streptococcus pneumoniae ATCC BAA-255 after 18 to 20 hrs; type: functional; outline: as §1
[12] = system: Enterococcus faecalis; test: Antibacterial activity against Enterococcus faecalis ATCC 29212 with GyrB T167I mutation after 18 to 20 hrs; type: functional; outline: as §1
[13] = system: Staphylococcus aureus; test: Antibacterial activity against Staphylococcus aureus ATCC 29213 with GyrB T173N mutation after 18 to 20 hrs; type: functional; outline: as §1
[14] = system: Enterococcus faecalis; test: Antibacterial activity against Enterococcus faecalis ATCC 29212 with GyrB T167A mutation after 18 to 20 hrs; type: functional; outline: as §1
[15] = system: Haemophilus influenzae; test: Antibacterial activity against novobiocin-resistant Haemophilus influenzae ATCC 51907 with GyrB R140C mutation after 18 to 20 hrs; type: functional; outline: as §1
[16] = system: Staphylococcus aureus; test: Antibacterial activity against Staphylococcus aureus ATCC 29213 with GyrB T173N and GrlB T166A mutation after 18 to 20 hrs; type: functional; outline: as §1
[17] = system: Haemophilus influenzae; test: Antibacterial activity against Haemophilus influenzae ATCC 51907 after 18 to 20 hrs; type: functional; outline: as §1
[18] = system: Staphylococcus aureus; test: Antibacterial activity against Staphylococcus aureus ATCC 29213 with GyrB R144I mutation without plasmid; type: functional
[19] = system: Staphylococcus aureus; test: Antibacterial activity against Staphylococcus aureus ATCC 29213 with GyrB T173I mutation without plasmid; type: functional
[20] = system: Staphylococcus aureus; test: Antibacterial activity against Staphylococcus aureus ATCC 29213 without plasmid; type: functional
[21] = system: Staphylococcus aureus; test: Antibacterial activity against Staphylococcus aureus ATCC 29213 carrying plasmid expressing wild type GyrB; type: functional
[22] = system: Haemophilus influenzae; test: Antibacterial activity against Haemophilus influenzae ATCC 51907 with GyrB T169I mutation after 18 to 20 hrs; type: functional; outline: as §1
[23] = system: Staphylococcus aureus; test: Antibacterial activity against Staphylococcus aureus ATCC 29213 with GyrB T173I and GrlB T166A mutation after 18 to 20 hrs; type: functional; outline: as §1
[24] = system: Staphylococcus aureus; test: Antibacterial activity against Staphylococcus aureus ATCC 29213 with GyrB T173I mutation after 18 to 20 hrs; type: functional; outline: as §1
[25] = system: Staphylococcus aureus; test: Antibacterial activity against Staphylococcus aureus ATCC 29213 carrying plasmid expressing GyrB R144I mutant; type: functional
[26] = system: Staphylococcus aureus; test: Antibacterial activity against Staphylococcus aureus ATCC 29213 carrying plasmid expressing GyrB T173I mutant; type: functional
[27] = system: Enterococcus faecalis; test: Antibacterial activity against Enterococcus faecalis ATCC 29212 after 18 to 20 hrs; type: functional; outline: as §1
[28] = system: Streptococcus pneumoniae; test: Antibacterial activity against Streptococcus pneumoniae ATCC BAA-255 with GyrB T172A and ParE T172A mutation after 18 to 20 hrs; type: functional; outline: as §1
[29] = system: Streptococcus pneumoniae; test: Antibacterial activity against Streptococcus pneumoniae ATCC BAA-255 with ParE T172I mutation after 18 to 20 hrs; type: functional; outline: as §1
[30] = system: Streptococcus pneumoniae; test: Antibacterial activity against Streptococcus pneumoniae ATCC BAA-255 with ParE T172A mutation after 18 to 20 hrs; type: functional; outline: as §1
[31] = system: Escherichia coli; test: Reduction in steady-state levels of supercoiled pUC18 in Escherichia coli CAG12184 tolC mutant; type: functional, organism-based
Outline: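 Cells carrying pUC18 grown at 37°C in caMHB with 100 µg/ml ampicillin to OD600 0.5, then exposed 1 h at 37°C with shaking to a twofold dilution series spanning the MIC. Plasmid isolated, concentrated, run on 1% TBE-agarose alongside supercoiled markers for 16 h, stained with ethidium bromide.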

[32] = system: Staphylococcus aureus; test: Inhibition of RNA synthesis in Staphylococcus aureus ATCC 29213 assessed as [3H]uridine incorporation; type: functional
Outline: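 Log-phase cells exposed in duplicate to compound at 5x MIC; labelled-precursor uptake measured over 15 min, stopped with 10% trichloroacetic acid. Incorporation expressed as percent of untreated control (taken as 100%).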

[33] = system: Staphylococcus aureus; test: Inhibition of protein synthesis in Staphylococcus aureus ATCC 29213 assessed as [3H]aminoacid incorporation; type: functional

| Compound | MIC [1] | MIC [2] | MIC [3] | MIC [4] | MIC [5] | MIC [6] | MIC [7] | MIC [8] | MIC [9] | MIC [10] | MIC [11] | MIC [12] | MIC [13] | MIC [14] | MIC [15] | MIC [16] | MIC [17] | MIC [18] | MIC [19] | MIC [20] | also measured |
| --- | --- | --- | --- | --- | --- | --- | --- | --- | --- | --- | --- | --- | --- | --- | --- | --- | --- | --- | --- | --- | --- |
| CO[C@@H]1[C@@H](OC(N)=O)[C@@H](O)[C@H](Oc2ccc3c(O)c(NC(=O)c4ccc(O)c(CC=C(C)C)c4)c(=O)oc3c2C)OC1(C)C [NOVOBIOCIN] | 4 µg/mL (≈ 6.53 µM) | 8 µg/mL (≈ 13.1 µM) | 16 µg/mL (≈ 26.1 µM) | 4 µg/mL (≈ 6.53 µM) | 16 µg/mL (≈ 26.1 µM) | 0.13 µg/mL (≈ 0.212 µM) | 0.13 µg/mL (≈ 0.212 µM) | 0.25 µg/mL (≈ 0.408 µM) | 8 µg/mL (≈ 13.1 µM) | 8 µg/mL (≈ 13.1 µM) | 0.5 µg/mL (≈ 0.816 µM) | 32 µg/mL (≈ 52.2 µM) | 0.25 µg/mL (≈ 0.408 µM) | 16 µg/mL (≈ 26.1 µM) | 8 µg/mL (≈ 13.1 µM) | 0.25 µg/mL (≈ 0.408 µM) | 0.064 µg/mL (≈ 0.104 µM) | 8 µg/mL (≈ 13.1 µM) | 2 µg/mL (≈ 3.26 µM) | 0.13 µg/mL (≈ 0.212 µM) | MIC [21]: 0.13 µg/mL (≈ 0.212 µM); MIC [22]: 0.25 µg/mL (≈ 0.408 µM); MIC [23]: 2 µg/mL (≈ 3.26 µM); MIC [24]: 1 µg/mL (≈ 1.63 µM); MIC [25]: 8 µg/mL (≈ 13.1 µM); MIC [26]: 0.5 µg/mL (≈ 0.816 µM); MIC [27]: 8 µg/mL (≈ 13.1 µM); MIC [28]: 4 µg/mL (≈ 6.53 µM); MIC [29]: 0.5 µg/mL (≈ 0.816 µM); MIC [30]: 0.5 µg/mL (≈ 0.816 µM) |
| CCNC(=O)Nc1nc2cc(-c3cccnc3)cc(-c3ncccc3F)c2[nH]1 | 1 µg/mL (≈ 2.66 µM) | 0.064 µg/mL (≈ 0.17 µM) | 1 µg/mL (≈ 2.66 µM) | 1 µg/mL (≈ 2.66 µM) | 0.5 µg/mL (≈ 1.33 µM) | 0.03 µg/mL (≈ 0.0797 µM) | 0.25 µg/mL (≈ 0.664 µM) | 0.25 µg/mL (≈ 0.664 µM) | 0.06 µg/mL (≈ 0.159 µM) | 0.002 µg/mL (≈ 0.00531 µM) | 0.004 µg/mL (≈ 0.0106 µM) | 0.064 µg/mL (≈ 0.17 µM) | 0.5 µg/mL (≈ 1.33 µM) | 0.032 µg/mL (≈ 0.085 µM) | 1 µg/mL (≈ 2.66 µM) | > 8 µg/mL | 1 µg/mL (≈ 2.66 µM) | 0.06 µg/mL (≈ 0.159 µM) | 0.25 µg/mL (≈ 0.664 µM) | 0.06 µg/mL (≈ 0.159 µM) | Activity [31]: Dose-dependent effect; MIC [21]: 0.06 µg/mL (≈ 0.159 µM); MIC [22]: > 64 µg/mL; MIC [23]: 4 µg/mL (≈ 10.6 µM); MIC [24]: 0.5 µg/mL (≈ 1.33 µM); MIC [25]: 0.06 µg/mL (≈ 0.159 µM); MIC [26]: 0.13 µg/mL (≈ 0.345 µM); MIC [27]: 0.032 µg/mL (≈ 0.085 µM); MIC [28]: 0.25 µg/mL (≈ 0.664 µM); MIC [29]: 0.016 µg/mL (≈ 0.0425 µM); MIC [30]: 0.016 µg/mL (≈ 0.0425 µM) |
| CO[C@H]1/C=C/O[C@@]2(C)Oc3c(C)c(O)c4c(O)c(c(/C=N/N5CCN(C)CC5)c(O)c4c3C2=O)NC(=O)/C(C)=C\C=C\[C@H](C)[C@H](O)[C@@H](C)[C@@H](O)[C@@H](C)[C@H](OC(C)=O)[C@@H]1C |  |  |  |  |  |  |  |  |  |  |  |  |  |  |  |  |  |  |  |  | Activity [32]: Active; Activity [33]: Active |
